Results as given in ChEMBL document CHEMBL1156179 (J Med Chem, 2010).

How the values were obtained:
[1] = molecular target: T1, Adenosine receptor A3 (Homo sapiens, UniProt P0DMS8); experiment: Displacement of [3H]NECA from human cloned adenosine A3 receptor expressed in CHO cells; assay type: cell-based
T1 sequence (P0DMS8 whole entry): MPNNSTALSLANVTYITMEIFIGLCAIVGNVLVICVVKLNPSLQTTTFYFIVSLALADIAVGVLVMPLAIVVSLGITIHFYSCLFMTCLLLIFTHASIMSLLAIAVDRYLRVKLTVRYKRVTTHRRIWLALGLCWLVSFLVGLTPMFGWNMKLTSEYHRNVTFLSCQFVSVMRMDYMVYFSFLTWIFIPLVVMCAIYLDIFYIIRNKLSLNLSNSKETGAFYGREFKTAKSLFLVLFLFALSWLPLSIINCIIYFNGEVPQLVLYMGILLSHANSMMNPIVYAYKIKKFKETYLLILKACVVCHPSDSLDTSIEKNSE

[2] = organism: Homo sapiens; experiment: Selectivity ratio of Ki for human adenosine A2A receptor to Ki for human adenosine A3
[3] = molecular target: T2, Adenosine receptor A2b (Homo sapiens, UniProt P29275); experiment: Antagonist activity at human cloned adenosine A2b receptor expressed in CHO cells assessed as inhibition of NECA-stimulated cAMP accumulation; assay type: functional, cell-based
T2 sequence (P29275 whole entry): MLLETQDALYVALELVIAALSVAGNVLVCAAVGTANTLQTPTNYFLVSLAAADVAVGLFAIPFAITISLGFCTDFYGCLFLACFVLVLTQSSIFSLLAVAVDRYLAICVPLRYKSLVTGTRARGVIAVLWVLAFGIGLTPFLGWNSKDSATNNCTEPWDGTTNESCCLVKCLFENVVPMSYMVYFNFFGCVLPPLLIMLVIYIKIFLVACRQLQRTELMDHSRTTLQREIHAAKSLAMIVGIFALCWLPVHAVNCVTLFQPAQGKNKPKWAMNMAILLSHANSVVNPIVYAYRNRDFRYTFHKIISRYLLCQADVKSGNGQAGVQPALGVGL
Outline: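 Membranes from CHO cells with hA2B receptor, prepared by a single 30 min spin at 54000g and resuspended in 50 mM Tris/HCl pH 7.4, used fresh. Antagonist inhibition of NECA-stimulated adenylyl cyclase gave IC50 by Hill fit; Ki from Cheng–Prusoff.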

[4] = molecular target: T3, Adenosine receptor A1 (Homo sapiens, UniProt P30542); experiment: Displacement of [3H]CCPA from human cloned adenosine A1 receptor expressed in CHO cells; assay type: cell-based
T3 sequence (P30542 whole entry): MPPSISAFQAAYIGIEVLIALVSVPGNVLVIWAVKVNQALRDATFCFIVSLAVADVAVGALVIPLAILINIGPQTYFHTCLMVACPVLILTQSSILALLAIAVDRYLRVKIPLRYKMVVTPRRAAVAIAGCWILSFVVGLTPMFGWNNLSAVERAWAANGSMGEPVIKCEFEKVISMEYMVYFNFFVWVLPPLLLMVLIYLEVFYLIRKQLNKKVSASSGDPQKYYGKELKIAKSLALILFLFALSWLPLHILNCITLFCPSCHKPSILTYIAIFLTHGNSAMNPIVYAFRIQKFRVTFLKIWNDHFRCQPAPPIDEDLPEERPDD
Outline: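 CHO membranes with hA1 receptor, from 1000g 4 min spin then 100000g 30 min. Incubated 3 h at 25 °C with 1 nM [3H]CCPA, 0.2 U/mL adenosine deaminase, 20 μg protein in 50 mM Tris/HCl pH 7.4 and graded compound. Nonspecific binding with 1 mM theophylline.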

[5] = molecular target: Adenosine receptors; A1 & A3 (Homo sapiens) (UniProt P30542+P0DMS8); experiment: Selectivity ratio of Ki for human adenosine A1 receptor to Ki for human adenosine A3
[6] = molecular target: Adenosine receptor A2a (Homo sapiens, UniProt P29274); experiment: Displacement of [3H]NECA from human cloned adenosine A2a receptor expressed in CHO cells; assay type: cell-based
Outline: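 hA2A-CHO membranes, prepared by two-step centrifugation, were incubated with 30 nM [3H]NECA, 50 μg protein and graded compound under the A1 binding conditions. Nonspecific binding with 100 μM R-PIA.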

Chain of Adenosine receptor A2a (P29274 whole entry): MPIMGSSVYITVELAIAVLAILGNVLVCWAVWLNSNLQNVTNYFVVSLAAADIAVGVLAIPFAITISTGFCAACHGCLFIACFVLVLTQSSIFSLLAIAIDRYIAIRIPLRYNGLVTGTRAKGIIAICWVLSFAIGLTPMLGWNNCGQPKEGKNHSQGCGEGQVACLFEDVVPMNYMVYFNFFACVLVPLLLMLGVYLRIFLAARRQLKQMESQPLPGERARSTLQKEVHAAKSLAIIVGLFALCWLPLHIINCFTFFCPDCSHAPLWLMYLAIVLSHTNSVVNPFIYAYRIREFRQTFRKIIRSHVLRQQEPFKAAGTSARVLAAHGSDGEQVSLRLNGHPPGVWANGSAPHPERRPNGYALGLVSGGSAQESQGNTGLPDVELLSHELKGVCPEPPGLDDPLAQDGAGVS

Row | Ki [1] | Ratio Ki [2] | Ki [3] | Ki [4] | Ratio Ki [5] | Ki [6] | SMILES
1 | 3.43 nM | > 29200 | > 10000 nM | 2530 nM | 738 | > 100000 nM | Cn1cc2c(nc(NC(=O)c3ccccc3)n3nc(-c4ccc(F)cc4)nc23)n1
2 | 56.4 nM | > 1770 | > 10000 nM | > 30000 nM | > 532 | > 100000 nM | Cn1cc2c(nc(NC(=O)c3ccccc3)n3nc(-c4ccc([N+](=O)[O-])cc4)nc23)n1
3 | 0.108 nM | 7200 | > 10000 nM | 562 nM | 5200 | 778 nM | Cn1cc2c(nc(NC(=O)Cc3ccccc3)n3nc(-c4ccccc4)nc23)n1
4 | 6.88 nM | > 1450 | > 10000 nM | > 10000 nM | > 1450 | > 10000 nM | COc1ccc(-c2nc3c4cn(C)nc4nc(N(C(=O)c4ccccc4)C(=O)c4ccccc4)n3n2)cc1
5 | 23.9 nM | 40.3 | > 10000 nM | 313 nM | 13.1 | 963 nM | O=C(Nc1nc2nn(CCc3ccccc3)cc2c2nc(-c3ccccc3)nn12)c1ccccc1
6 | 0.201 nM | 12600 | > 10000 nM | 2290 nM | 11400 | 2540 nM | Cn1cc2c(nc(NC(=O)Cc3ccccc3)n3nc(-c4ccc(F)cc4)nc23)n1
7 | 50.6 nM | 2.51 | > 10000 nM | 39.1 nM | 0.773 | 127 nM | Nc1nc2nn(CCc3ccccc3)cc2c2nc(-c3ccc(F)cc3)nn12
8 | 0.624 nM | 38300 | > 10000 nM | 23200 nM | 37200 | 23900 nM | Cn1cc2c(nc(NC(=O)Cc3ccccc3)n3nc(-c4ccc([N+](=O)[O-])cc4)nc23)n1
9 | 2.82 nM | > 35500 | > 10000 nM | > 30000 nM | > 10600 | > 100000 nM | Cn1cc2c(nc(NC(=O)c3ccccc3)n3nc(-c4ccc(Cl)cc4)nc23)n1
10 | 75 nM | 1.61 | > 10000 nM | 339 nM | 4.52 | 121 nM | Cn1cc2c(nc(N)n3nc(-c4ccccc4)nc23)n1
11 |  | 522 |  |  | 867 |  | Cn1cc2c(nc(NC(=O)Cc3ccccc3)n3nc(-c4ccco4)nc23)n1
12 | 16.7 nM | 71.3 | > 10000 nM | 9730 nM | 583 | 1190 nM | COc1ccc(-c2nc3c4cn(C)nc4nc(N)n3n2)cc1
13 | 5.24 nM | > 19100 | > 10000 nM | > 30000 nM | > 5730 | > 100000 nM | Cn1cc2c(nc(NC(=O)c3ccccc3)n3nc(-c4ccc(Br)cc4)nc23)n1
14 | 72.4 nM | 27.9 | > 10000 nM | 4860 nM | 67.1 | 2020 nM | Cn1cc2c(nc(N)n3nc(-c4ccc(Cl)cc4)nc23)n1
15 | 0.248 nM | 33500 | > 10000 nM | 4850 nM | 19600 | 8320 nM | Cn1cc2c(nc(NC(=O)Cc3ccccc3)n3nc(-c4ccc(Cl)cc4)nc23)n1
16 | 5 nM | 64.8 | > 10000 nM | 622 nM | 124 | 324 nM | Cn1cc2c(nc(NC(=O)c3ccccc3)n3nc(-c4ccccc4)nc23)n1

Row | Ki [1] | Ratio Ki [2] | Ki [3] | Ki [4] | Ratio Ki [5] | Ki [6] | SMILES
17 | 153 nM | > 654 | > 10000 nM | 270 nM | 1.76 | > 100000 nM | O=C(Nc1nc2nn(CCc3ccccc3)cc2c2nc(-c3ccc(Br)cc3)nn12)c1ccccc1
18 | 0.345 nM | > 290000 | > 10000 nM | 24400 nM | 70700 | > 100000 nM | Cn1cc2c(nc(NC(=O)Cc3ccccc3)n3nc(-c4ccc(Br)cc4)nc23)n1
19 | 6.94 nM | > 1440 | > 10000 nM | > 10000 nM | > 1440 | > 10000 nM | Cn1cc2c(nc(N(C(=O)c3ccccc3)C(=O)c3ccccc3)n3nc(-c4ccc(Cl)cc4)nc23)n1
20 | 655 nM | > 15.3 | > 10000 nM | > 300000 nM | > 458 | > 10000 nM | Cn1cc2c(nc(N)n3nc(-c4ccc([N+](=O)[O-])cc4)nc23)n1
21 | 31.4 nM | 11.3 | > 10000 nM | 1010 nM | 32.2 | 355 nM | Cn1cc2c(nc(N)n3nc(-c4ccc(F)cc4)nc23)n1
22 | 79.7 nM | 27.4 | > 10000 nM | 204 nM | 2.56 | 2180 nM | Nc1nc2nn(CCc3ccccc3)cc2c2nc(-c3ccc(Cl)cc3)nn12
23 | 221 nM | > 136 | > 10000 nM | 498 nM | 2.25 | > 30000 nM | Nc1nc2nn(CCc3ccccc3)cc2c2nc(-c3ccc(Br)cc3)nn12
24 | 565 nM | 0.15 | > 10000 nM | 121 nM | 0.21 | 83.8 nM | CCn1ncc2c1nc(N)n1nc(-c3ccc(Cl)cc3)nc21
25 | 38.6 nM | 38.9 | > 10000 nM | 2890 nM | 74.9 | 1500 nM | Cn1cc2c(nc(N)n3nc(-c4ccc(Br)cc4)nc23)n1
26 |  | 0.009 |  |  | 0.33 |  | Cn1cc2c(nc(N)n3nc(-c4ccco4)nc23)n1
27 | 2.1 nM | > 47600 | > 10000 nM | > 30000 nM | > 14300 | > 100000 nM | COc1ccc(-c2nc3c4cn(C)nc4nc(NC(=O)c4ccccc4)n3n2)cc1
28 | 76.7 nM | 2.56 | > 10000 nM | 74.8 nM | 0.975 | 196 nM | Nc1nc2nn(CCc3ccccc3)cc2c2nc(-c3ccccc3)nn12
29 | 0.241 nM | > 415000 | > 10000 nM | > 30000 nM | > 124000 | > 100000 nM | COc1ccc(-c2nc3c4cn(C)nc4nc(NC(=O)Cc4ccccc4)n3n2)cc1
30 | 25 nM | 56 | > 10000 nM | 289 nM | 11.6 | 1400 nM | COc1ccc(-c2nc3c4cn(CCc5ccccc5)nc4nc(N)n3n2)cc1
31 | 68.7 nM | 12.3 | > 10000 nM | 1570 nM | 22.9 | 843 nM | CCn1cc2c(nc(N)n3nc(-c4ccc(Cl)cc4)nc23)n1
